ChEMBL document CHEMBL1649302, “New small-molecule inhibitor class targeting human immunodeficiency virus type 1 virion maturation” (Antimicrob Agents Chemother, 2009)

Legend:
[1] = Cytotoxicity against human MT2 cells after 6 days by XTT assay; assay type: cell-based
How it was run: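 Uninfected cells were incubated with half-log compound dilutions for 6 days, then given XTT/PMS for 4 h and read at 450 nm. CC50 was the concentration reducing formazan to 50% of uninfected, compound-free cells. Values are means ± SD from 3–5 experiments or individual values.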

[2] = test system: Human immunodeficiency virus 1; test: Antiviral activity against HIV1 NL4-3 infected in human PM1 cells assessed as inhibition of viral p24 antigen production after 5 days; assay type: functional, organism-based; conditions: Human immunodeficiency virus 1, NL4-3, PM1, 120 h
How it was run: (§1)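 PM1 cells (NL4-3, Ba-L) or MT-2 cells (92HT594, 92HT599) were infected at MOI 0.16 for 2 h and washed. They were plated at 1 × 10⁴ cells/well (2 × 10⁵/ml) onto half-log compound dilutions. Supernatant p24 was quantified by ELISA at day 5. EC50 was the concentration giving a 50% decrease versus infected, compound-free cells.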

[3] = test system: Human immunodeficiency virus 1; test: Antiviral activity against HIV1 3B infected in human MT2 cells assessed as protection against virus-induced cytopathogenicity after 6 days by XTT assay; assay type: functional, organism-based; conditions: Human immunodeficiency virus 1, 3B, MT2, 144 h
How it was run: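 Host cells were infected with NL4-3 or IIIB (MOI 0.08) or RF (MOI 0.025–0.819) and seeded at 2 × 10⁴/well onto half-log compound dilutions. After 6 days, XTT/PMS was added for 4 h and formazan was read at 450 nm. EC50 was the concentration giving 50% of the formazan of uninfected, compound-free cells.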

[4] = test system: Human immunodeficiency virus 1; test: Antiviral activity against HIV1 92HT599 infected in human MT2 cells assessed as inhibition of viral p24 antigen production after 5 days; assay type: functional, organism-based; conditions: Human immunodeficiency virus 1, 92HT599, MT2, 120 h; how it was run: as §1
[5] = test system: Human immunodeficiency virus 1; test: Antiviral activity against HIV1 harboring capsid I201V mutant protein infected in human HeLa cells assessed as decrease in viral infection after 72 hrs by beta-galactosidase reporter gene assay; assay type: functional, organism-based; conditions: Human immunodeficiency virus 1, HeLa
[6] = test system: Human immunodeficiency virus 1; test: Selectivity ratio of EC50 for HIV1 harboring capsid I201V mutant protein infected in human HeLa cells to EC50 for wild type HIV1 infected in human HeLa cells; assay type: functional
How it was run: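 MT-2 cells were infected for 2 h with wild-type NL4-3 or recombinant NL4-3 carrying CA I201V or SP1 A1V. They were then cocultured with HeLa CD4 LTR/beta-Gal indicator cells in serially diluted compound. Beta-gal reporter was read after 4 days. EC50s are means ± SD of 3–6 experiments. Fold change is mutant EC50 divided by wild-type EC50.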

[7] = test system: Human immunodeficiency virus 1; test: Antiviral activity HIV1 NL4-3 infected in human PBMC after 7 days by scintillation counting; assay type: functional, organism-based; conditions: Human immunodeficiency virus 1, NL4-3, 168 h
How it was run: (§2)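 PBMCs came from buffy coats pooled from 3–4 seronegative donors, were PHA-stimulated (1.5 μg/ml, 3 days) and frozen. Thawed cells were infected 1 h at 37°C with virus input set by TCID50, then pelleted and resuspended in IL-2 (10 ng/ml). They were plated at 4 × 10⁵ cells/ml onto compounds for 7 days at 37°C. Supernatant RT activity was measured by Quan-T-RT scintillation assay.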

[8] = test system: Human immunodeficiency virus 1; test: Antiviral activity HIV1 ROJO infected in human PBMC after 7 days by scintillation counting; assay type: functional, organism-based; conditions: Human immunodeficiency virus 1, ROJO, 168 h
How it was run: (§3)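 Fresh PBMCs from HIV/HBV-seronegative donors were PHA-stimulated (4 μg/ml, 48–72 h) and kept with IL-2 (20 U/ml), with at least two donors pooled. Cells were seeded at 5 × 10⁴/well and infected (final MOI ≅0.1) with nine compound concentrations in triplicate wells. After 7 days, reverse transcriptase activity was measured in cell-free supernatant.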

[9] = test system: Human immunodeficiency virus 1; test: Antiviral activity HIV1 WEJO infected in human PBMC after 7 days by scintillation counting; assay type: functional, organism-based; conditions: Human immunodeficiency virus 1, WEJO, 168 h; how it was run: as §3
[10] = test system: Human immunodeficiency virus 1; test: Antiviral activity HIV1 92BR014 infected in human PBMC after 7 days by scintillation counting; assay type: functional, organism-based; conditions: Human immunodeficiency virus 1, 92BR014, 168 h; how it was run: as §3
[11] = test system: Human immunodeficiency virus 1; test: Antiviral activity HIV1 92BR017 infected in human PBMC after 7 days by scintillation counting; assay type: functional, organism-based; conditions: Human immunodeficiency virus 1, 92BR017, 168 h; how it was run: as §2
[12] = test system: Human immunodeficiency virus 1; test: Antiviral activity HIV1 92BR026 infected in human PBMC after 7 days by scintillation counting; assay type: functional, organism-based; conditions: Human immunodeficiency virus 1, 92BR026, 168 h
[13] = test system: Human immunodeficiency virus 1; test: Antiviral activity HIV1 92BR030 infected in human PBMC after 7 days by scintillation counting; assay type: functional, organism-based; conditions: Human immunodeficiency virus 1, 92BR030, 168 h; how it was run: as §3
[14] = test system: Human immunodeficiency virus 1; test: Antiviral activity HIV1 92HT594 infected in human PBMC after 7 days by scintillation counting; assay type: functional, organism-based; conditions: Human immunodeficiency virus 1, 92HT594, 168 h; how it was run: as §2
[15] = test system: Human immunodeficiency virus 1; test: Antiviral activity HIV1 93BR023 infected in human PBMC after 7 days by scintillation counting; assay type: functional, organism-based; conditions: Human immunodeficiency virus 1, 93BR023, 168 h; how it was run: as §3
[16] = test system: Human immunodeficiency virus 1; test: Antiviral activity HIV1 93TH074 infected in human PBMC after 7 days by scintillation counting; assay type: functional, organism-based; conditions: Human immunodeficiency virus 1, 93TH074, 168 h; how it was run: as §2
[17] = Therapeutic index, ratio of CC50 for human PBMC to EC50 for HIV1 NL4-3 infected in human PBMC; conditions: read-out: TI
How it was run: (§4)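 Frozen PHA-stimulated (1.5 μg/ml, 3 days) buffy-coat PBMCs pooled from three or four seronegative donors. Infected with a TCID50-based virus input per 10⁶ cells for 1 h at 37°C, then pelleted and resuspended in 10 ng/ml IL-2. Plated at 4 × 10⁵ cells/ml on compound dilutions for 7 days at 37°C. Supernatant RT measured by Quan-T-RT. TI is mean CC50 divided by mean EC50.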

[18] = Therapeutic index, ratio of CC50 for human PBMC to EC50 for HIV1 91US005 infected in human PBMC; conditions: read-out: TI
How it was run: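 TI was the mean PBMC CC50 divided by the mean EC50 from the 7-day PBMC reverse transcriptase assay.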

[19] = Therapeutic index, ratio of CC50 for human PBMC to EC50 for HIV1 92HT594 infected in human PBMC; conditions: read-out: TI; how it was run: as §4
[20] = Therapeutic index, ratio of CC50 for human PBMC to EC50 for HIV1 92RW009 infected in human PBMC; conditions: read-out: TI; how it was run: as §4
[21] = Therapeutic index, ratio of CC50 for human PBMC to EC50 for HIV1 92TH014 infected in human PBMC; conditions: read-out: TI
How it was run: (§5)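 PHA-stimulated (4 μg/ml, 48 to 72 h) PBMCs pooled from at least two seronegative donors, kept with 20 U/ml IL-2, plated at 5 × 10⁴ cells/well. Infected with clinical isolate (final MOI ≅0.1) alongside nine compound concentrations in triplicate wells, 7 days. Supernatant reverse transcriptase activity measured. TI is mean PBMC CC50 divided by mean EC50.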

[22] = Therapeutic index, ratio of CC50 for human PBMC to EC50 for HIV1 92US072 infected in human PBMC; conditions: read-out: TI; how it was run: as §5
[23] = Therapeutic index, ratio of CC50 for human PBMC to EC50 for HIV1 93BR029 infected in human PBMC; conditions: read-out: TI; how it was run: as §4
[24] = Therapeutic index, ratio of CC50 for human PBMC to EC50 for HIV1 93TH074 infected in human PBMC; conditions: read-out: TI; how it was run: as §4

## CC(C)(C)c1ccc(C(Cn2cccc(C(F)(F)F)c2=O)NC2Cc3ccccc3C2)cc1 (centres undefined)
[1]
  CC50 at 144 h: 15000 nM
[2]
  EC50: 30 nM
[3]
  EC50: 17 nM
[4]
  EC50: 210 nM
[5]
  EC50: > 10000 nM
[6]
  Ratio EC50: >49
[7]
  EC50: 110 nM
[8]
  EC50: > 17000 nM
[9]
  EC50: 1500 nM
[10]
  EC50: 7000 nM
[11]
  EC50: 120 nM
[12]
  EC50: > 17000 nM
[13]
  EC50: > 17000 nM
[14]
  EC50: 1100 nM
[15]
  EC50: > 17000 nM
[16]
  EC50: 120 nM
[17]
  selectivity ratio: 155
[18]
  selectivity ratio: < 1
[19]
  selectivity ratio: 15
[20]
  selectivity ratio: 12
[21]
  selectivity ratio: < 1
[22]
  selectivity ratio: 3400
[23]
  selectivity ratio: 30
[24]
  selectivity ratio: 142
